“And” between values parts separate entries of the source, which are not always exact repeats. Identical values can stand only once. Like-named read-outs stand apart in the source and are kept apart here.
Key:
[1] = cited from earlier work
[2] = target: T1, insulin fibrils (Bos taurus, UniProt P01317); details: read-out: Kd of ThT binding to insulin fibrils; one binding site; cited from earlier work
[3] = target: T2, lysozyme fibrils (Gallus gallus, UniProt P00698); details: two binding sites, cited from earlier work
T2 sequence (P00698 19-147): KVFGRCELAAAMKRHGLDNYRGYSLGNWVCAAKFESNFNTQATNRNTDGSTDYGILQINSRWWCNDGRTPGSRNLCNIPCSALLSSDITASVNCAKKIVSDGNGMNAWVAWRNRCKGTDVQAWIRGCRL

[4] = target: T3, TTR fibrils (Homo sapiens, UniProt P02766); details: two separate binding events, cited from earlier work
[5] = UV-vis absorption and fluorescence spectra in methanol; type: physicochemical; details: for λmax (em): excitation 330 nm, [probe] = 20 μM; for ε: four concentrations
Method in brief: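 Absorption is read in methanol in a 1 cm quartz cuvette at room temperature, at 20 μM and at four concentrations (50–5 μM, or 10–2 μM for one probe) for ε. Fluorescence of 20 μM probe in methanol uses 330 nm excitation, 350–600 nm emission and 1 nm resolution.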

[6] = target: T2, lysozyme fibrils; assay: Fluorescence emission of probe bound to lysozyme fibrils; type: binding, chicken; details: pH 3.0; for Int: fold increase in fluorescence intensity upon binding to lysozyme fibrils: 5 μM fibrils (monomer basis) + 1 μM probe, versus free probe; for λem2: emission maxima of probe bound to lysozyme fibrils: 5 μM fibrils + 1 μM probe, excitation 330 nm
Method in brief: (§1)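 Fibrils made from pH 3.0 (TTR: purified WT TTR in 50 mM NaAc/100 mM NaCl; bovine insulin or hen lysozyme: 200 μM in 25 mM HCl pH 1.6 at 65 °C, then dialysed into NaAc/NaCl pH 3.0). 1.0 μM probe from DMSO stock mixed with 5 μM fibrils (monomer basis) in HOAc/NaAc pH 3.0. Excitation 330 nm, emission 350–600 nm. Fold increase taken relative to free probe in buffer.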

[7] = target: T1, insulin fibrils; assay: Titration of insulin fibrils on a fixed probe concentration; type: binding, Bovine
Method in brief: (§2)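 Fibrils (0–20 μM, monomer basis) are titrated onto fixed probe: 1 μM, or 0.5 μM for Aβ1-42 fibrils. Buffers are pH 3.0 for TTR, insulin and lysozyme, and PBS pH 7.5 for Aβ1-42 (10 μM, 37 °C, 24 h quiescent). Samples equilibrate 30 min at room temperature. Excitation 330 nm, emission 350–700 nm. Kd comes from a one-site nonlinear fit with fixed Bmax correcting for unbound probe. SD is from two independent binding series.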

[8] = target: T4, Aβ1-42 fibrils (Homo sapiens, UniProt P05067); assay: Titration of Aβ1-42 fibrils on a fixed probe concentration; type: binding
T4 sequence (P05067 672-713): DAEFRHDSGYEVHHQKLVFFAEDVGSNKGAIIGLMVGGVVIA
Method in brief: as §2

[9] = target: native Aβ1-42 (Homo sapiens, UniProt P05067); assay: Fluorescence emission of probe with freshly dissolved native Aβ1-42; type: binding; details: 5 μM native Aβ1-42 + 1 μM probe; PBS buffer
Chain of native Aβ1-42 (P05067 672-713): as above
Method in brief: (§3)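 Probe (1.0 μM final, from DMSO stock) is read free in buffer or with 5 μM native protein (monomer basis). Buffers are HOAc/NaAc pH 3.0 or PBS pH 7.5. Aβ1-42 is recombinant with an extra N-terminal Met, freshly gel-filtered monomer in PBS pH 7.5. Spectra are recorded at 330 nm excitation, 350–600 nm emission, with identical instrument settings.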

[10] = target: T2, lysozyme fibrils; assay: Titration of lysozyme fibrils on a fixed probe concentration; type: binding, chicken
Method in brief: as §2

[11] = Fluorescence lifetime; type: physicochemical; details: A: degassed methanol, [probe] = 5 μM; for τ1: excitation 337 nm
Method in brief: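 TCSPC decays of 5 μM probe in argon-degassed methanol, excited at 337 nm and monitored at each emission maximum at room temperature. Instrument response is determined with a fibril solution. Decays are fitted to a sum of exponentials, with fit quality judged by χ2, residual distribution and residual autocorrelation. Average lifetime is calculated from amplitudes and lifetimes. Lifetime uncertainty is within 10%.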

[12] = target: T3, TTR fibrils; assay: Titration of TTR fibrils on a fixed probe concentration; type: binding
Method in brief: as §2

[13] = target: T4, Aβ1-42 fibrils; assay: Fluorescence lifetime; details: for τavg (average fluorescence lifetime): B: bound to Aβ1-42 fibrils in PBS buffer pH 7.5, [probe] = 5 μM; for τavg (average fluorescence lifetime) / λem1 (emission wavelength of decay) / τ1: [fibrils] = 20 μM; for λem1 (emission wavelength of decay) / τ1: [probe] = 5 μM
Method in brief: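 Time-correlated single photon counting on 5 μM probe with 20 μM Aβ1-42 fibrils (monomer basis) in PBS pH 7.5 at 25 °C, not degassed. Excitation 337 nm; decay recorded at the bound-probe emission maximum. Instrument response is measured with fibril solution. Multi-exponential fits are judged by χ2 and residuals. Uncertainty is within 10%.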

[14] = target: T1, insulin fibrils; assay: Fluorescence emission of probe bound to insulin fibrils; type: binding, Bovine; details: pH 3.0; for Int: fold increase in fluorescence intensity upon binding to insulin fibrils: 5 μM fibrils (monomer basis) + 1 μM probe, versus free probe; for λem2: emission maxima of probe bound to insulin fibrils: 5 μM fibrils + 1 μM probe, excitation 330 nm
Method in brief: as §1

[15] = target: T3, TTR fibrils; assay: Fluorescence emission of probe bound to TTR fibrils; type: binding; details: 5 μM fibrils + 1 μM probe; pH 3.0; excitation 330 nm
Method in brief: as §1

[16] = target: T4, Aβ1-42 fibrils; assay: Fluorescence emission of probe bound to Aβ1-42 fibrils; type: binding; details: PBS buffer pH 7.5; for Int: fold increase in fluorescence intensity upon binding to Aβ1-42 fibrils: 5 μM fibrils (monomer basis) + 1 μM probe, versus free probe; for λem2: emission maxima of probe bound to Aβ1-42 fibrils: 5 μM fibrils + 1 μM probe, excitation 330 nm
Method in brief: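 Recombinant Aβ1-42 (extra N-terminal Met), solubilised in 6 M GuHCl and gel-filtered into PBS pH 7.5. […] Probe (1.0 μM, from DMSO stock) mixed with 5 μM fibrils or freshly dissolved monomer (monomer basis) in PBS pH 7.5. Emission spectra at 330 nm excitation, identical settings.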

[17] = target: T5, native TTR (Homo sapiens, UniProt P02766); assay: Fluorescence emission of probe with native TTR; type: binding; details: 5 μM native TTR + 1 μM probe; for emission peaks of probe bound to native TTR: excitation 330 nm; for fluorescence intensity increase upon binding to native TTR: versus probe in buffer
Method in brief: as §3

[18] = target: T5, native TTR; assay: Saturation binding of native TTR to probe
[19] = Emission maximum of free probe in buffer; type: physicochemical; details: HOAc/NaOAc buffer pH 3.0 or PBS buffer pH 7.5
Method in brief: as §3

[20] = read-out: Kd1, TTR fibrils (high-affinity binding site)
[21] = B: bound to Aβ1-42 fibrils in PBS buffer

T1 sequence (P01317 25-54 limits assumed): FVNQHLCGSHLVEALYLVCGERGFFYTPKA
T1 sequence (P01317 85-105 limits assumed): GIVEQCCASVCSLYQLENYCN

Compound | Stokes shift [5] | λmax (abs) [5] | λmax (em) [5] | ε [5] | Int: fold increase in fluorescence intensity upon binding to lysozyme fibrils [6] | λem2: emission maxima of probe bound to lysozyme fibrils [6] | Kd [7] | Kd [8] | fluorescence / binding with freshly prepared native Aβ1-42 [9] | Kd [10] | α1 (normalized pre-exponential factor) [11] | λem1 (emission wavelength of decay) [11] | τavg (average fluorescence lifetime) [11] | Kd [12] | α1 (normalized pre-exponential factor) [13, 21] | α2 (normalized pre-exponential factor) [13, 21] | τ2 [13, 21] | τavg (average fluorescence lifetime) [13] | λem1 (emission wavelength of decay) [13, 21] | τ1 [13, 21] | also measured
Cc1ccc2c(c1)sc(-c1ccc(N(C)C)cc1)[n+]2C [ThT, thioflavin T] |  |  |  |  |  |  |  |  |  |  |  |  |  |  |  |  |  |  |  |  | average fluorescence lifetime t1/2 [1]: < 1 ns; Kd [2]: 10.4 µM; Kd ([3]; read-out: Kd1 of ThT binding to lysozyme fibrils): 0.13 µM; Kd ([3]; read-out: Kd2 of ThT binding to lysozyme fibrils): 17.9 µM
Oc1ccc(/C=C/c2cccc3ccccc23)cc1O [Compound 1, (E)-4-(2-(naphthalen-1-yl)vinyl)benzene-1,2-diol] |  |  |  |  |  |  |  |  |  |  |  |  |  |  |  |  |  |  |  |  | Kd [4, 20]: 110 nM; Kd ([4]; read-out: Kd2, TTR fibrils): > 10000 nM
Oc1ccc(/C=C/c2ccc3ccccc3c2)cc1O [Compound 3, (E)-4-(2-(naphthalen-2-yl)vinyl)benzene-1,2-diol] | 86 nm | 334 nm | 420 nm | 30 170 L·M^–1 cm^–1 | 13.1 fold | 410 nm | 4.5 ± 0.4 µM | 2200 ± 400 nM | showed some binding | 2900 ± 200 nM | 1 | 415 nm | 0.52 ns | 12.3 ± 1 µM | 0.54 | 0.46 | 1.65 ns | 1.5 ns and 1.45 ns | 420 nm | 0.23 ns | τ1 [11]: 0.52 ns; Kd [4, 20]: 70 nM; Kd ([4]; read-out: Kd2, TTR fibrils): > 10000 nM; Int: fold increase in fluorescence intensity upon binding to insulin fibrils [14]: 13.7 fold; λem2: emission maxima of probe bound to insulin fibrils [14]: 410 nm; λem2: emission maxima of probe bound to TTR fibrils [15]: 395 nm; Int: fold increase in fluorescence intensity upon binding to Aβ1-42 fibrils [16]: 6.9 fold; λem2: emission maxima of probe bound to Aβ1-42 fibrils [16]: 408 nm
Oc1ccc(/C=C/c2ccc3cc4ccccc4cc3c2)cc1O [Compound 4, (E)-4-(2-(anthracen-2-yl)vinyl)benzene-1,2-diol] | 148 nm | 335 nm | 483 nm | 27 070 L·M^–1 cm^–1 | 37.5 fold | 451 nm | 3.7 ± 0.6 µM | 1600 ± 100 nM | Neither 2, 4, or 5 fluoresced appreciably | 2800 ± 400 nM | 1 | 475 nm | 4.23 ns | 7.4 ± 0.5 µM | 0.38 | 0.62 | 6.06 ns | 5.7 ns and 5.73 ns | 460 nm | 0.64 ns | emission peaks of probe bound to native TTR [17]: 449 nm and 476 nm; fluorescence intensity increase upon binding to native TTR [17]: about 6.1 fold; τ1 [11]: 4.23 ns; Int: fold increase in fluorescence intensity upon binding to insulin fibrils [14]: 91.4 fold; λem2: emission maxima of probe bound to insulin fibrils [14]: 451 nm and 471 nm; λem2: emission maxima of probe bound to TTR fibrils [15]: 451 nm and 475 nm; Int: fold increase in fluorescence intensity upon binding to Aβ1-42 fibrils [16]: 10.3 fold
Oc1ccc(/C=C/c2cc3ccc4cccc5ccc(c2)c3c45)cc1O [Compound 5, (E)-4-(2-(pyren-2-yl)vinyl)benzene-1,2-diol] | 78 nm | 337 nm | 415 nm | 47 668 L·M^–1 cm^–1 | 8.9 fold | 420 nm | 2.3 ± 0.4 µM | 1300 ± 100 nM | Neither 2, 4, or 5 fluoresced appreciably | 1600 ± 300 nM | 0.77 | 425 nm | 19.11 ns | 6 ± 0.3 µM | 0.11 | 0.42 | 8.89 ns | 29.8 ns and 29.76 ns | 430 nm | 0.83 ns | Kd [18]: 200 ± 10 nM; emission peaks of probe bound to native TTR [17]: 420 nm and 445 nm and 475 nm; fluorescence intensity increase upon binding to native TTR [17]: 15.8 fold; α2 (normalized pre-exponential factor) [11]: 0.23; τ2 [11]: 29.30 ns; λem1: emission maxima of probes in buffer [19]: 420 nm; α3 (normalized pre-exponential factor) [13, 21]: 0.47; τ3 [13, 21]: 34.70 ns; Int: fold increase in fluorescence intensity upon binding to insulin fibrils [14]: 23.2 fold; λem2: emission maxima of probe bound to insulin fibrils [14]: 420 nm and 445 nm and 475 nm; λem2: emission maxima of probe bound to TTR fibrils [15]: 420 nm and 445 nm and 475 nm; Int: fold increase in fluorescence intensity upon binding to Aβ1-42 fibrils [16]: 11.1 fold; λem2: emission maxima of probe bound to Aβ1-42 fibrils [16]: ~421 nm
Oc1ccc(/C=C/c2ccccc2)cc1O [Compound 2, (E)-4-Styrylbenzene-1,2-diol] | 61 nm | 325 nm | 386 nm | 25 038 L·M^–1 cm^–1 | 3.8 fold | 382 nm | 8 ± 1.6 µM | 4300 ± 200 nM | Neither 2, 4, or 5 fluoresced appreciably | 7000 ± 1600 nM | 1 | 395 nm | <0.05 ns | 15.1 ± 0.9 µM | 0.86 | 0.14 | 2.31 ns | 1.3 ns and 1.33 ns | 410 nm | 0.28 ns | τ1 [11]: < 0.05 ns; Int: fold increase in fluorescence intensity upon binding to insulin fibrils [14]: 7.5 fold; λem2: emission maxima of probe bound to insulin fibrils [14]: 382 nm; λem2: emission maxima of probe bound to TTR fibrils [15]: 395 nm; Int: fold increase in fluorescence intensity upon binding to Aβ1-42 fibrils [16]: 2.6 fold; λem2: emission maxima of probe bound to Aβ1-42 fibrils [16]: 384 nm

Reference: PMC6641930 (ACS Omega, 2017)
